Holding throughout (type): functional
Test [1] deals with Mycobacterium tuberculosis. The experiment in a line: Antimycobacterial activity against Mycobacterium tuberculosis My 331/88 after 14 days by micromethod. To be noted: My 331/88, 336 h. In short, it runs like this: (§1)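 MIC by micromethod at 37 °C, read after 14 and 21 days. Inocula were M. tuberculosis My 331/88 at 10^-3 dilution and M. avium My 330/88 at 10^-5 dilution. Compounds added in DMSO across 1000, 500, 250, 125, 62.5, 32, 16, 8, 4, 2, 1 and 0.5; isoniazid standard in sterile water. MIC taken as the lowest concentration inhibiting growth.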

For test [2], the system named is Mycobacterium avium. The experiment in a line: Antimycobacterial activity against Mycobacterium avium My 330/88 after 14 days by micromethod. The conditions noted are these: My 330/88, 336 h.
For test [3], the system named is Mycobacterium avium. The experiment in a line: Antimycobacterial activity against Mycobacterium avium My 330/88 after 21 days by micromethod. The conditions noted are these: My 330/88, 504 h.
In test [4] the test system is Mycobacterium kansasii. The experiment in a line: Antimycobacterial activity against Mycobacterium kansasii My 235/80 after 14 days by micromethod. To be noted: My 235/80, 336 h.
Test [5] has as its system Mycobacterium kansasii. The experiment in a line: Antimycobacterial activity against Mycobacterium kansasii My 235/80 after 21 days by micromethod. The conditions noted are these: My 235/80, 504 h.
Test [6] concerns Mycobacterium tuberculosis. The experiment in a line: Antimycobacterial activity against Mycobacterium tuberculosis My 331/88 after 21 days by micromethod. To be noted: My 331/88, 504 h. The method in brief: as §1

Converted amounts (≈) assume the structure as drawn.

For the compound `O=C(Nc1ccc(C(F)(F)F)cc1)c1cc(Cl)ccc1O`, the MIC was 2 µM (≈ 0.631 µg/mL) in test [1]; 8 µM (≈ 2.53 µg/mL) against Mycobacterium avium [2]; 8 µM (≈ 2.53 µg/mL) with Mycobacterium avium [3]; 1 µM (≈ 0.316 µg/mL) in the test on Mycobacterium kansasii [4]; 1 µM (≈ 0.316 µg/mL) in the test on Mycobacterium kansasii [5]; 2 µM (≈ 0.631 µg/mL) in test [6].
`O=C(Nc1cccc(Cl)c1)c1ccc(Cl)cc1O`: the MIC in test [1] came out at 4 µM (≈ 1.13 µg/mL); with Mycobacterium avium [2] it was 16 µM (≈ 4.51 µg/mL); against Mycobacterium avium [3], 16 µM (≈ 4.51 µg/mL); against Mycobacterium kansasii [4], 4 µM (≈ 1.13 µg/mL); in the test with Mycobacterium kansasii [5] it was 8 µM (≈ 2.26 µg/mL); in test [6] it was 4 µM (≈ 1.13 µg/mL).
Take `O=C(Nc1cccc([N+](=O)[O-])c1)c1cc(Cl)ccc1O`: the minimal inhibitory concentration (MIC) in test [1] amounted to 8 µM (≈ 2.34 µg/mL); against Mycobacterium avium [2], 16 µM (≈ 4.68 µg/mL); in the test with Mycobacterium avium [3] it was 16 µM (≈ 4.68 µg/mL); with Mycobacterium kansasii [4] it was 8 µM (≈ 2.34 µg/mL); in the test with Mycobacterium kansasii [5] it was 8 µM (≈ 2.34 µg/mL); in test [6], 8 µM (≈ 2.34 µg/mL).
For `O=C(Nc1ccc(Cl)cc1)c1ccc(Cl)cc1O`, the MIC in test [1] is 4 µM (≈ 1.13 µg/mL); in the test with Mycobacterium avium [2] it was 8 µM (≈ 2.26 µg/mL); in the test on Mycobacterium avium [3], 8 µM (≈ 2.26 µg/mL); with Mycobacterium kansasii [4], 4 µM (≈ 1.13 µg/mL); in the test with Mycobacterium kansasii [5], 8 µM (≈ 2.26 µg/mL); in test [6], 4 µM (≈ 1.13 µg/mL).
`O=C(Nc1ccc([N+](=O)[O-])cc1)c1cc(Cl)ccc1O`: the MIC is 4 µM (≈ 1.17 µg/mL) in test [1]; 8 µM (≈ 2.34 µg/mL) with Mycobacterium avium [2]; 8 µM (≈ 2.34 µg/mL) against Mycobacterium avium [3]; 4 µM (≈ 1.17 µg/mL) against Mycobacterium kansasii [4]; 4 µM (≈ 1.17 µg/mL) in the test on Mycobacterium kansasii [5]; 8 µM (≈ 2.34 µg/mL) in test [6].
For `O=C(Nc1ccc(C(F)(F)F)cc1)c1ccc(Cl)cc1O`, the MIC in test [1] amounted to 4 µM (≈ 1.26 µg/mL); in the test on Mycobacterium avium [2], 8 µM (≈ 2.53 µg/mL); with Mycobacterium avium [3], 8 µM (≈ 2.53 µg/mL); against Mycobacterium kansasii [4], 4 µM (≈ 1.26 µg/mL); against Mycobacterium kansasii [5], 4 µM (≈ 1.26 µg/mL); in test [6] it was 4 µM (≈ 1.26 µg/mL).
As to `O=C(Nc1cccc([N+](=O)[O-])c1)c1ccc(Cl)cc1O`, the minimal inhibitory concentration (MIC) in test [1] was 8 µM (≈ 2.34 µg/mL); in the test with Mycobacterium avium [2] it was 16 µM (≈ 4.68 µg/mL); in the test on Mycobacterium avium [3], 16 µM (≈ 4.68 µg/mL); against Mycobacterium kansasii [4], 16 µM (≈ 4.68 µg/mL); against Mycobacterium kansasii [5], 16 µM (≈ 4.68 µg/mL); in test [6], 8 µM (≈ 2.34 µg/mL).
Turning to `O=C(Nc1ccc(Br)cc1)c1cc(Cl)ccc1O`, the MIC in test [1] was 8 µM (≈ 2.61 µg/mL); in the test on Mycobacterium avium [2], 8 µM (≈ 2.61 µg/mL); in the test on Mycobacterium avium [3] it was 8 µM (≈ 2.61 µg/mL); against Mycobacterium kansasii [4], 4 µM (≈ 1.31 µg/mL); in the test with Mycobacterium kansasii [5], 4 µM (≈ 1.31 µg/mL); in test [6], 16 µM (≈ 5.23 µg/mL).
With `O=C(Nc1ccc(Cl)cc1)c1cc(Cl)ccc1O`, the MIC came to 4 µM (≈ 1.13 µg/mL) in test [1]; 8 µM (≈ 2.26 µg/mL) in the test with Mycobacterium avium [2]; 8 µM (≈ 2.26 µg/mL) in the test with Mycobacterium avium [3]; 8 µM (≈ 2.26 µg/mL) with Mycobacterium kansasii [4]; 8 µM (≈ 2.26 µg/mL) with Mycobacterium kansasii [5]; 4 µM (≈ 1.13 µg/mL) in test [6].
With `O=C(Nc1cccc(Cl)c1)c1cc(Cl)ccc1O`, the MIC is 4 µM (≈ 1.13 µg/mL) in test [1]; 8 µM (≈ 2.26 µg/mL) in the test with Mycobacterium avium [2]; 16 µM (≈ 4.51 µg/mL) against Mycobacterium avium [3]; 4 µM (≈ 1.13 µg/mL) in the test on Mycobacterium kansasii [4]; 8 µM (≈ 2.26 µg/mL) against Mycobacterium kansasii [5]; 8 µM (≈ 2.26 µg/mL) in test [6].
Turning to `O=C(Nc1ccc(Cl)c(Cl)c1)c1cc(Cl)ccc1O`, the MIC in test [1] was 4 µM (≈ 1.27 µg/mL); against Mycobacterium avium [2], 16 µM (≈ 5.07 µg/mL); in the test with Mycobacterium avium [3], 16 µM (≈ 5.07 µg/mL); in the test with Mycobacterium kansasii [4], 4 µM (≈ 1.27 µg/mL); against Mycobacterium kansasii [5], 4 µM (≈ 1.27 µg/mL); in test [6], 8 µM (≈ 2.53 µg/mL).

For orientation: MIC means the lowest concentration that inhibits growth of the organism.

(Values after ChEMBL document CHEMBL2086318, “Synthesis and in vitro antimycobacterial activity of 2-methoxybenzanilides and their thioxo analogues” (Eur J Med Chem, 2012).)
